Test results as given in ChEMBL document CHEMBL3758104, “Reinvestigating Old Pharmacophores: Are 4-Aminoquinolines and Tetraoxanes Potential Two-Stage Antimalarials?” (J Med Chem, 2016).
pIC50: −log10 of the molar value. Activity calls are given as the source filed them. The calls are words filed in the database; no cut-off is given here.

Tests used:
Plasmodium falciparum [1] = test: Antimalarial activity against 4th to 5th gametocyte stage of Plasmodium falciparum 3D7elo1-pfs16-CBG99 assessed as inhibition of gametocyte viability by luciferase reporter gene assay; format: functional, organism-based
How it was run: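 Stage IV–V gametocytes of luciferase-expressing 3D7elo1-pfs16-CBG99 strain (CBG99 under pfs16 promoter); luciferase activity as viability read-out. Viability = 100×(treated−blank)/(untreated−blank), blank = 100 nM epoxomicin-treated sample. Epoxomicin and dihydroartemisinin as positive controls. IC50 from nonlinear regression of dose–response; mean of three experiments in duplicate.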

Plasmodium berghei [2] = test: Antimalarial activity against sporozoite stage of Plasmodium berghei infected in human Huh7 cells assessed as remaining parasite infection at 10 uM pre-incubated for 24 hrs followed by parasite infection measured after 48 hrs by bioluminescence assay; conditions: Huh-7
Plasmodium berghei [3] = test: Antimalarial activity against sporozoite stage of Plasmodium berghei ANKA infected in C57Bl/6J mouse assessed as reduction in liver parasite load at 50 mg/kg/, po administered for 3 days measured after 48 hrs by luciferase reporter gene assay relative to control; format: functional; design: scale not given: the % may be the effect or the level left
How it was run: (§1)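 C57BL/6J mice dosed by oral gavage (DMSO in sunflower oil) on three consecutive days: 24 h before, at, and 24 h after intravenous infection with luciferase-expressing P. berghei sporozoites. Controls got vehicle. Liver parasite load measured by in vivo luminescence 46–48 h after infection, after subcutaneous luciferin, expressed as % of controls. Two independent experiments.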

[4] = Half life in mouse hepatocytes at 1 uM by LC-MS/MS analysis; format: ADME, cell-based, Hepatocyte
How it was run: (§2)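 Cryopreserved human or mouse hepatocytes equilibrated for 30 min at 37 °C, then given 1 μM final compound in duplicate at 37 °C. Samples quenched at set times in ice-cold methanol with internal standards. Parent depletion by LC-MS/MS (MRM) as % of time zero, fitted to first-order decay. t1/2 = 0.693/k, and CLint derived from it. Verapamil and warfarin served as controls.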

[5] = Intrinsic clearance in mouse hepatocytes assessed per 10^6 cells at 1 uM by LC-MS/MS analysis; format: ADME, cell-based, Hepatocyte; conditions: read-out: CLH; how it was run: as §2
Hepatocyte [6] = test: Drug metabolism in human hepatocytes assessed as dihydroxylated metabolite formation at 1 uM after 60 mins by LC-MS/MS analysis; format: ADME, cell-based; conditions: 1 h
How it was run: (§3)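 Hepatocyte incubation of 1 μM compound at 37 °C, in duplicate. Supernatants analysed by LC-MS/MS, with SRM monitoring of phase I and II metabolites (oxidation, demethylation, dehydrogenation, glucuronidation, oxidation + glucuronidation).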

Plasmodium berghei [7] = test: Antimalarial activity against sporozoite stage of Plasmodium berghei infected in human Huh7 cells assessed as remaining parasite infection at 2 uM pre-incubated for 24 hrs followed by parasite infection measured after 48 hrs by bioluminescence assay; conditions: Huh-7
Hepatocyte [8] = test: Metabolic stability in human hepatocytes assessed as compound remaining at 1 uM after 60 mins by LC-MS/MS analysis; format: ADME, cell-based; conditions: 2 h, in the assay text read “120 mins” for “60 mins”; how it was run: as §2
Hepatocyte [9] = test: Drug metabolism in mouse hepatocytes assessed as dihydroxylated metabolite formation at 1 uM after 60 mins by LC-MS/MS analysis; format: ADME, cell-based; conditions: 1 h; how it was run: as §3
Hepatocyte [10] = test: Half life in human hepatocytes at 1 uM by LC-MS/MS analysis; format: ADME, cell-based; how it was run: as §2
Plasmodium falciparum [11] = test: Antimalarial activity against chloroquine-susceptible Plasmodium falciparum D6 after 48 hrs by [3H]hypoxanthine incorporation assay; format: functional, organism-based
How it was run: (§4)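 P. falciparum D6 (Sierra I/UNC clone), W2 (Indochina I clone), TM91C235 (South-East Asian clone) cultured with compound; growth inhibition by [3H]hypoxanthine incorporation (modified Desjardins/Milhous method). Chloroquine, mefloquine, artemisinin as positive controls. IC50 in nM; technical triplicates, curve fits R2 0.96–1.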

Plasmodium falciparum [12] = test: Antimalarial activity against mutidrug resistant Plasmodium falciparum TM91C235 after 48 hrs by [3H]hypoxanthine incorporation assay; format: functional, organism-based; how it was run: as §4
HepG2 = test: Cytotoxicity against human HepG2 cells after 48 hrs by MTT assay; format: cell-based; conditions: HepG2, 48 h
Plasmodium berghei [13] = test: Antimalarial activity against Plasmodium berghei ANKA infected in C57Bl6 mouse at 80 mg/kg/day, po measured on day 3 to 5 by Thompson test; format: functional
[14] = Half life in mouse liver microsomes at 1 uM by LC-MS/MS analysis; format: ADME
Hepatocyte [15] = test: Drug metabolism in human hepatocytes assessed as monohydroxylated metabolite formation at 1 uM after 60 mins by LC-MS/MS analysis; format: ADME, cell-based; conditions: 1 h; how it was run: as §3
Plasmodium berghei [16] = test: Antimalarial activity against Plasmodium berghei ANKA infected in C57Bl6 mouse at 160 mg/kg/day, po measured on day 3 to 5 by Thompson test; format: functional
[17] = Inhibition of beta hematin formation measured as hemin equivalent after 18 hrs; format: physicochemical
How it was run: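 Hemin (16 mM in DMSO) mixed with compound at 0.125–5 mol equiv to hemin, plus water and 8 M acetate buffer pH 5.2, 25% DMSO final. Incubated 18 h at 37 °C. Pellet washed with DMSO, dissolved in 0.1 M NaOH, absorbance read at 405 nm (corrected at 670 nm) against a hemin calibration.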

Plasmodium berghei [18] = test: Antimalarial activity against Plasmodium berghei ANKA infected in C57Bl6 mouse at 40 mg/kg/day, po on days 3 to 5 by Thompson test; format: functional
[19] = Intrinsic clearance in human hepatocytes assessed per 10^6 cells at 1 uM by LC-MS/MS analysis; format: ADME, cell-based, Hepatocyte; conditions: read-out: CLH; how it was run: as §2
Plasmodium berghei [20] = test: Antimalarial activity against Plasmodium berghei ANKA infected in C57Bl6 mouse assessed as reduction of parasitemia at 10 to 20 mg/kg/day, po administered for day 3 to 5 by Thompson test; format: functional, organism-based
How it was run: (§5)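 Modified Thompson test: C57Bl6 female mice inoculated intraperitoneally on day 0 with 1×10^6 P. berghei ANKA-infected erythrocytes; compound suspended in 0.5% hydroxyethylcellulose–0.1% Tween 80, given orally once daily on days 3, 4 and 5 post infection. Parasitemia by Giemsa-stained thin tail-blood smears on days 0, 3, 6, 10, 13, 17, 20, 24, 27, 31. Cure = survival without parasitemia to day 31.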

Plasmodium berghei [21] = test: Antimalarial activity against Plasmodium berghei ANKA infected in po dosed C57Bl6 mouse administered on day 3 to 5 by Thompson test; format: functional; how it was run: as §5
Plasmodium falciparum [22] = test: Antimalarial activity against chloroquine-resistant Plasmodium falciparum W2 after 48 hrs by [3H]hypoxanthine incorporation assay; format: functional, organism-based; how it was run: as §4
Hepatocyte [23] = test: Drug metabolism in mouse hepatocytes assessed as monohydroxylated metabolite formation at 1 uM after 60 mins by LC-MS/MS analysis; format: ADME, cell-based; conditions: 1 h; how it was run: as §3
[24] = Octanol-water partition coefficient, logP of the compound; format: physicochemical
Mus musculus = test: Toxicity in Plasmodium berghei ANKA infected C57Bl6 mouse at 160 mg/kg/day, po administered for 3 days measured 2 times a day for 31 days; format: organism-based; conditions: in vivo, 744 h
Plasmodium berghei [25] = test: Antimalarial activity against sporozoite stage of Plasmodium berghei infected in human Huh7 cells assessed as inhibition of parasite infection pre-incubated for 24 hrs followed by parasite infection measured after 48 hrs by bioluminescence assay; format: functional, organism-based; conditions: Huh-7
Plasmodium berghei [26] = test: Antimalarial activity against sporozoite stage of Plasmodium berghei ANKA infected in C57BL/6J mouse assessed as reduction in liver parasite load at 80 mg/kg/, po administered for 3 days measured after 48 hrs by luciferase reporter gene assay relative to control; format: functional; design: scale not given: the % may be the effect or the level left; how it was run: as §1
Plasmodium berghei [27] = test: Antimalarial activity against sporozoite stage of Plasmodium berghei infected in human Huh7 cells assessed as inhibition of parasite infection at 0.125 uM pre-incubated for 24 hrs followed by parasite infection measured after 48 hrs by bioluminescence assay; format: functional; conditions: Huh-7
[28] = Half life in human liver microsomes at 1 uM by LC-MS/MS analysis; format: ADME
[29] = Selectivity index, ratio of IC50 for mouse RAW 264.7 cells to IC50 for chloroquine susceptible Plasmodium falciparum D6; format: toxicity; conditions: read-out: Ratio IC50
RAW264.7 = test: Cytotoxicity against mouse RAW264.7 cells; format: cell-based
[30] = Selectivity index, ratio of IC50 for human HepG2 cells to IC50 for chloroquine susceptible Plasmodium falciparum D6; format: toxicity, cell-based; conditions: read-out: Ratio IC50
Plasmodium berghei [31] = test: Antimalarial activity against Plasmodium berghei ANKA infected in C57Bl6 mouse assessed as reduction of parasitemia at 160 mg/kg/day, po administered for day 3 to 5 measured on day 6 to 14 by Thompson test; format: functional, organism-based; how it was run: as §5

## CC[C@H](C)[C@H](NC(=O)[C@H]([C@@H](C)CC)N(C)C(C)=O)C(=O)N[C@H](C(=O)N[C@@H](CC(C)C)C(=O)[C@@]1(C)CO1)[C@@H](C)O [EPOXOMYCIN]
Plasmodium falciparum [1]
  pIC50: 7.93

## COc1cc(NC(C)CCCN)c2ncccc2c1 (stereo not drawn) [PRIMAQUINE]
Plasmodium berghei [2]
  % infection at 10 µM: 62%

## CC(CCNCC12CC3CC(CC(C3)C1)C2)Nc1c(F)cnc2cc(Cl)ccc12 (stereo not drawn)
Plasmodium berghei [3]
  Activity: 84%
[4]
  half-life at 1 µM: 79 min
[5]
  hepatocyte CLint at 1 µM: 8.7 µL/min/1e6 cells
Hepatocyte [6]
  Drug metabolism: metabolite_detected
Plasmodium berghei [7]
  % infection at 2 µM: 13%
Hepatocyte [8]
  Stability: 32%
Hepatocyte [9]
  Drug metabolism: metabolite_detected
Hepatocyte [10]
  t1/2: 78 min
Plasmodium falciparum [11]
  pIC50: 6.87
Plasmodium falciparum [12]
  pIC50: 6.71
HepG2
  pIC50: 5.40
Plasmodium berghei [13]
  MST: >31 days
[14]
  half-life at 1 µM: 21 min
Hepatocyte [15]
  Drug metabolism: metabolite_detected
Plasmodium berghei [16]
  MST: 26.2 days
[17]
  IC50: 0.61 equiv
Plasmodium berghei [18]
  MST: 18.4 days
[19]
  hepatocyte CLint at 1 µM: 8.9 µL/min/1e6 cells
Plasmodium berghei [20]
  Activity: inactive
Plasmodium berghei [21]
  Activity: Dose dependent effect
  MCD: 80 mg/kg/day
Plasmodium falciparum [22]
  pIC50: 6.62
Hepatocyte [23]
  Drug metabolism: metabolite_detected
[24]
  logP: 3.25
Mus musculus
  Activity: Non-toxic
Plasmodium berghei [25]
  pIC50: 6.51
Plasmodium berghei [26]
  Activity: 92%
Plasmodium berghei [27]
  inhibition at 0.125 µM: 38%
[28]
  half-life at 1 µM: 13 min

## CC(CNc1ccnc2cc(Cl)ccc12)NCC12CC3CC(CC(C3)C1)C2 (stereo not drawn)
[29]
  selectivity ratio: 1890
RAW264.7
  pIC50: 5.42
Plasmodium falciparum [11]
  pIC50: 8.70
Plasmodium falciparum [12]
  pIC50: 8.05
[14]
  half-life at 1 µM: 10 min
Plasmodium falciparum [22]
  pIC50: 8.00
[28]
  half-life at 1 µM: 13 min

## CC(CCCNCCC12CC3CC(CC(C3)C1)C2)Nc1ccnc2cc(Cl)ccc12 (stereo not drawn)
[30]
  selectivity ratio: 1900
Plasmodium berghei [31]
  Activity: Active
Plasmodium falciparum [11]
  pIC50: 8.15
Plasmodium falciparum [12]
  pIC50: 7.85
HepG2
  pIC50: 4.88
[14]
  half-life at 1 µM: 60 min
Plasmodium berghei [16]
  MST: 21.4 days
Plasmodium falciparum [22]
  pIC50: 7.59
Mus musculus
  Activity: Non-toxic
[28]
  half-life at 1 µM: 60 min
